{"source": "ChEMBL document CHEMBL5678806", "about": "“NMS-P937, an orally available, specific small-molecule polo-like kinase 1 inhibitor with antitumor activity in solid and hematologic malignancies” (Mol Cancer Ther, 2012)", "key": {"[1]": {"molecular_target": "Mitogen-activated protein kinase 1 (Homo sapiens, UniProt P28482)", "sequence (P28482 whole entry)": "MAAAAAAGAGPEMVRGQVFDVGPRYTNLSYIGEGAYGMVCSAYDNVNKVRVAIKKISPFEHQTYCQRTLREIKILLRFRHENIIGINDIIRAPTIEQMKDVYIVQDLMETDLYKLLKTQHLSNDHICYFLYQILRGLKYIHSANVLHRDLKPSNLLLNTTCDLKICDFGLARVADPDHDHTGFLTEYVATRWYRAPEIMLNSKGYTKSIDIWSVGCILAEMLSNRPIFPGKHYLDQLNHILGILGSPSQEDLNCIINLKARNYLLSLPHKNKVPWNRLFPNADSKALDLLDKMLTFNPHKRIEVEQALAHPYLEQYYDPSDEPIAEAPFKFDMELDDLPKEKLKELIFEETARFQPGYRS", "assay": "Inhibition of ERK2 (unknown origin) in presence of [gamma-33P]ATP"}, "[2]": {"molecular_target": "Ephrin type-B receptor 1 (Homo sapiens) (UniProt P54762)", "sequence (P54762 whole entry)": "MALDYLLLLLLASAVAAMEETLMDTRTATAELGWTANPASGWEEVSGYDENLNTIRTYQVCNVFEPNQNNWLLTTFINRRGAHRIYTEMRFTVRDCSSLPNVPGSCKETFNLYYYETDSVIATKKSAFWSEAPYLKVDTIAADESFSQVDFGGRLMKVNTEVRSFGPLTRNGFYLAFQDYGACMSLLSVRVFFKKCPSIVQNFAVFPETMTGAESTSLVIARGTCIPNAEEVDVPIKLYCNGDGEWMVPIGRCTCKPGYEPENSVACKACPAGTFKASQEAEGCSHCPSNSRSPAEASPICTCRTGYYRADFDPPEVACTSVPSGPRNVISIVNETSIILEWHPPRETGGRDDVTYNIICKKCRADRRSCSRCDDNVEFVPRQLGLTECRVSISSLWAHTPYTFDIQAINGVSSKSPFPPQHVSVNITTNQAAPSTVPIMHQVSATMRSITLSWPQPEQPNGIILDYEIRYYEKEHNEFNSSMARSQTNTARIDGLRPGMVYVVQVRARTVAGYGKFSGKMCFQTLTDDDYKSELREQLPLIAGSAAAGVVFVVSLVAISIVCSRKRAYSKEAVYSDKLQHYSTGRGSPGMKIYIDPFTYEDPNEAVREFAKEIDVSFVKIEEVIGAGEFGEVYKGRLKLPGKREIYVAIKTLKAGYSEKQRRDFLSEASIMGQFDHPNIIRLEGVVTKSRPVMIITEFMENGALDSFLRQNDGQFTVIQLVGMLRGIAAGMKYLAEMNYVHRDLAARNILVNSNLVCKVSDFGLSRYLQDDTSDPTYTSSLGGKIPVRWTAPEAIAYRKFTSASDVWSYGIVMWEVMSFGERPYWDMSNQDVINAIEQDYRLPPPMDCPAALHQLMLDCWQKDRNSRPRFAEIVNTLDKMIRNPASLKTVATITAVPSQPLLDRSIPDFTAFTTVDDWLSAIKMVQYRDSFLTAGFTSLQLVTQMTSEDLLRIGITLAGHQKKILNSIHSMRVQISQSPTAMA", "assay": "Inhibition of N-terminal 6His-tagged recombinant human EphB1 (564 to end residues) expressed in baculovirus infected Sf21 cells assessed as residual activity at 0.1 uM relative to control"}, "[3]": {"assay": "Antiproliferative activity against human HCC15 cells assessed as inhibition of cell growth incubated for 72 hrs by cell-titer glo assay", "type": "functional, cell-based", "details": "HCC15, 72 h", "summary_of_the_method": "(§1)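 Cells seeded at 10,000–30,000/cm² (adherent) or 100,000/mL (nonadherent) in medium with 10% fetal calf serum; after 24 h, treated in duplicate with serial dilutions for 72 h. Viable cell number read by CellTiter-Glo luminescence; IC50 from sigmoidal fit; at least two independent experiments.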"}, "[4]": {"molecular_target": "Tyrosine-protein kinase Lyn (Homo sapiens, UniProt P07948)", "assay": "Inhibition of N-terminal his6-tagged recombinant full-length human Lyn expressed in Sf21 cells assessed as residual activity at 0.1 uM relative to control"}, "[5]": {"test_system": "OVCAR-3", "assay": "Antiproliferative activity against human OVCAR-3 cells assessed as inhibition of cell growth incubated for 72 hrs by cell-titer glo assay", "type": "functional, cell-based", "details": "OVCAR-3, 72 h", "summary_of_the_method": "(§2)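 Cells from ATCC or ECACC, kept in supplier-recommended medium with 1% penicillin-streptomycin at 37°C, 5% CO₂. Seeded at 10,000–30,000/cm² (adherent) or 100,000/mL (nonadherent) in medium with 10% fetal calf serum. Dosed after 24 h in duplicate with serial dilutions. Viable cells read by CellTiter-Glo 72 h later. IC50 from sigmoidal fit. At least two independent experiments.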"}, "[6]": {"assay": "Clearance in male cynomolgus monkey at 5 mg/kg, iv by LC-MS analysis", "type": "ADME, organism-based, Macaca fascicularis", "details": "in vivo"}, "[7]": {"molecular_target": "Tyrosine-protein kinase Fes/Fps (Homo sapiens) (UniProt P07332)", "sequence (P07332 whole entry)": "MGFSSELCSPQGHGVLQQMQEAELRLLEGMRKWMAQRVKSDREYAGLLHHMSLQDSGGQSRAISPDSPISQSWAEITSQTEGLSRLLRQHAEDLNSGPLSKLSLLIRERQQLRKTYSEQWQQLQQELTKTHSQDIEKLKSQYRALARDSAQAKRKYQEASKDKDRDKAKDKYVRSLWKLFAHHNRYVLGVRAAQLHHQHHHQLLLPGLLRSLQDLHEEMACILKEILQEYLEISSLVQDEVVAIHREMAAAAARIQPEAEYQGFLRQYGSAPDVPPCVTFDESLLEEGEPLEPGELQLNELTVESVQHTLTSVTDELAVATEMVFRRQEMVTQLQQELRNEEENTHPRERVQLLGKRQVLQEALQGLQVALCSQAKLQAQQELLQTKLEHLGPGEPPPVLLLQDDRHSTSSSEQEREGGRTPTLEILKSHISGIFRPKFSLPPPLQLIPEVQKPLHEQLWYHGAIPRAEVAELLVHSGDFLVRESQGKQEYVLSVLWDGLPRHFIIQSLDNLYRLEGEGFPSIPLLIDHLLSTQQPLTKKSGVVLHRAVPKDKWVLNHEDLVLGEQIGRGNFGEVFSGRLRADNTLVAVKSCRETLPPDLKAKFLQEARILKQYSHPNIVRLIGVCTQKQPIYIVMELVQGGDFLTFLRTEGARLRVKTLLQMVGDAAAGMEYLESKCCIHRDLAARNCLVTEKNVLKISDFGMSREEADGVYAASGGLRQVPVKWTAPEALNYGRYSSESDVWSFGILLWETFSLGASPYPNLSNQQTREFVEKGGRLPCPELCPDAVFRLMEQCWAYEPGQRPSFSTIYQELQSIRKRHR", "assay": "Inhibition of N-terminal His6-tagged recombinant full length human Fes expressed in baculovirus infected Sf21 cells assessed as residual activity at 0.1 uM relative to control"}, "[8]": {"molecular_target": "cAMP-dependent protein kinase catalytic subunit PRKX (Homo sapiens) (UniProt P51817)", "sequence (P51817 whole entry)": "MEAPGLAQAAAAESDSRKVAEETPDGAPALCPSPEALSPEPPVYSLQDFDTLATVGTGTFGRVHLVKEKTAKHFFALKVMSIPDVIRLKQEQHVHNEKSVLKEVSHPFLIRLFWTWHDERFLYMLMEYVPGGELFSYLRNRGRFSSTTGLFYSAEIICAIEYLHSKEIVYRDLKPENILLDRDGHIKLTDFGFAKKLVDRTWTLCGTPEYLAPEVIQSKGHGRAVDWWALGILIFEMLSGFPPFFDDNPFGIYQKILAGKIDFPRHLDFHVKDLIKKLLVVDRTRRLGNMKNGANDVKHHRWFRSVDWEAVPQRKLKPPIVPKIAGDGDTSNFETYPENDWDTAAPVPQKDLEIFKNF", "assay": "Inhibition of N-terminal 6His-tagged recombinant full-length human PrKX expressed in baculovirus infected Sf21 cells assessed as residual activity at 0.1 uM relative to control"}, "[9]": {"molecular_target": "Tyrosine-protein kinase Fer (Homo sapiens) (UniProt P16591)", "sequence (P16591 whole entry, looked up)": "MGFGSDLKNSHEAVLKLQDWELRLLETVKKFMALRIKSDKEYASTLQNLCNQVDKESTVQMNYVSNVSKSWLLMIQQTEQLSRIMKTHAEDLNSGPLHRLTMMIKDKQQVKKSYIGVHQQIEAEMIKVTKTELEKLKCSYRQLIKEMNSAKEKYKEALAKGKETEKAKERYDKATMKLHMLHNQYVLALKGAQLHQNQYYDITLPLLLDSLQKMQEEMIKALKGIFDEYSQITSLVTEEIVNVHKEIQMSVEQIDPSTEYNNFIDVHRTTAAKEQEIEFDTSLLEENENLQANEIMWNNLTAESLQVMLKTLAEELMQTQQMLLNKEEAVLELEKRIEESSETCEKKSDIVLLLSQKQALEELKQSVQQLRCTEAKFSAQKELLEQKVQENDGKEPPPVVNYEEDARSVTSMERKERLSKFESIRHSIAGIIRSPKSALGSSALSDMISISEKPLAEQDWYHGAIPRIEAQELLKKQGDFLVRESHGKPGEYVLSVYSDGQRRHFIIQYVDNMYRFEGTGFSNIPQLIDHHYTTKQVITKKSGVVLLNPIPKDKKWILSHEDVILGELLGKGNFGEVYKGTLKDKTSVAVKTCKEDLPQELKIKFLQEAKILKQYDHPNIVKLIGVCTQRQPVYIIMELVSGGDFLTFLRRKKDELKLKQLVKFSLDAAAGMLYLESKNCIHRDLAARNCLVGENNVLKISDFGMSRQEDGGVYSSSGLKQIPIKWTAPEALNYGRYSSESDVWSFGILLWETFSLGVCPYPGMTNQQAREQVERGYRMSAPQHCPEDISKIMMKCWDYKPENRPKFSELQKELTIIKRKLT", "assay": "Inhibition of N-terminal His6 tagged recombinant human Fer (541 to end residues) expressed in baculovirus infected Sf21 cells assessed as residual activity at 0.1 uM relative to control"}, "[10]": {"molecular_target": "Activated CDC42 kinase 1 (Homo sapiens, UniProt Q07912)", "sequence (Q07912 whole entry)": "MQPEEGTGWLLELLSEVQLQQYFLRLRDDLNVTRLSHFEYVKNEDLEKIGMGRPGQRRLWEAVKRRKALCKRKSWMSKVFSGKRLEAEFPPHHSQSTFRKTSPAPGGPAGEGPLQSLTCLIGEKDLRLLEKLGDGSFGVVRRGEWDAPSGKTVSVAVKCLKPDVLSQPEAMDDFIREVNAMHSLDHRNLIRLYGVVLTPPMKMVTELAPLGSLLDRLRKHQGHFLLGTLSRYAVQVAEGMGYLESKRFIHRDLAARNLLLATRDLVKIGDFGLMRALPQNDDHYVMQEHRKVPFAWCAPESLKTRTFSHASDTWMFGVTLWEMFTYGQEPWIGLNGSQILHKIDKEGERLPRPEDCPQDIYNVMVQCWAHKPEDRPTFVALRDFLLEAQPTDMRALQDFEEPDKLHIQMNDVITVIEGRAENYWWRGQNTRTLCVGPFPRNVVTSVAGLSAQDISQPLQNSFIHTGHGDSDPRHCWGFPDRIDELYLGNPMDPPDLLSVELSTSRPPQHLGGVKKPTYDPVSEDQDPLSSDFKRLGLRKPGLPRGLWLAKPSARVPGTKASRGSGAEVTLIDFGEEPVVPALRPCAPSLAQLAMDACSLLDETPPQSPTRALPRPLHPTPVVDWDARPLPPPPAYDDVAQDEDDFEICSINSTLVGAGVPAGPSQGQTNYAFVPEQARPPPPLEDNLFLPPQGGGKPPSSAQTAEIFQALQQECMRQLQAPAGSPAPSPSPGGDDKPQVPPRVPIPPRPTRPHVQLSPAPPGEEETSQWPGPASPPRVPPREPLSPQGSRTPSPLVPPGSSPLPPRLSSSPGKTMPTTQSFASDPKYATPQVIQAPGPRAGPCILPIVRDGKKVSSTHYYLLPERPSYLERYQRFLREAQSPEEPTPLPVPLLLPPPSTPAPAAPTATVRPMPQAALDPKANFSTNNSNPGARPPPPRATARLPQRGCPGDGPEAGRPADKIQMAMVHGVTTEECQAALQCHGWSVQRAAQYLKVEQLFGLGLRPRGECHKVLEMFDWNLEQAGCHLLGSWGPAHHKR", "assay": "Inhibition of ACK1 (unknown origin) in presence of [gamma-33P]ATP"}, "[11]": {"assay": "Cmax in male cynomolgus monkey at 5 mg/kg, iv by LC-MS analysis", "type": "ADME, organism-based, Macaca fascicularis", "details": "in vivo"}, "[12]": {"molecular_target": "Dual specificity tyrosine-phosphorylation-regulated kinase 2 (Homo sapiens) (UniProt Q92630)", "assay": "Inhibition of 6His-tagged recombinant full-length human DYRK2 expressed in baculovirus infected Sf21 cells assessed as residual activity at 1 uM relative to control"}, "[13]": {"assay": "Cmax in Sprague-Dawley rat at 10 mg/kg, iv by LC-MS analysis", "type": "ADME, organism-based", "details": "in vivo"}, "[14]": {"assay": "AUC in nu/nu mouse at 10 mg/kg, iv by LC-MS analysis", "type": "ADME, organism-based", "details": "in vivo"}, "[15]": {"assay": "Inhibition of AUR2 (unknown origin) in presence of [gamma-33P]ATP", "design": "species or system Homo sapiens"}, "[16]": {"test_system": "LCLC-97TM1", "assay": "Antiproliferative activity against human LCLC-97TM1 cells assessed as inhibition of cell growth incubated for 72 hrs by cell-titer glo assay", "type": "functional, cell-based", "details": "LCLC-97TM1, 72 h", "summary_of_the_method": "as §1"}, "[17]": {"test_system": "RO82-W-1", "assay": "Antiproliferative activity against human RO82-W-1 cells assessed as inhibition of cell growth incubated for 72 hrs by cell-titer glo assay", "type": "functional, cell-based", "details": "RO82-W-1, 72 h", "summary_of_the_method": "as §2"}, "[18]": {"test_system": "SU-DHL-1", "assay": "Antiproliferative activity against human SU-DHL-1 cells assessed as inhibition of cell growth incubated for 72 hrs by cell-titer glo assay", "type": "functional, cell-based", "details": "SU-DHL-1, 72 h"}, "[19]": {"molecular_target": "Serine/threonine-protein kinase ULK3 (Homo sapiens) (UniProt Q6PHR2)", "assay": "Inhibition of N-terminal 6His-tagged recombinant human full-length ULK3 expressed in baculovirus infected Sf21 cells assessed as residual activity at 0.1 uM relative to control"}, "[20]": {"assay": "AUC in nu/nu mouse at 10 mg/kg, po by LC-MS analysis", "type": "ADME, organism-based", "details": "in vivo"}, "[21]": {"assay": "Oral bioavailability in Sprague-Dawley rat at 10 mg/kg by LC-MS analysis", "type": "ADME, organism-based", "details": "in vivo"}, "[22]": {"test_system": "A2780", "assay": "In vivo inhibition of PLK1 in human A2780 cells xenografted in nu/nu mouse assessed as decreased TCTP phosphorylation on Ser46 at 60 mg/kg, po administered for 6 to 12 hrs by immunohistochemistry analysis", "type": "functional, organism-based", "details": "time lower 6.0 hrs, time upper […]"}, "[23]": {"assay": "Antiproliferative activity against human GM13705 cells assessed as inhibition of cell growth incubated for 72 hrs by cell-titer glo assay", "type": "functional, cell-based", "details": "GM13705, 72 h", "summary_of_the_method": "as §1"}, "[24]": {"assay": "Half-life in nu/nu mouse at 10 mg/kg, iv by LC-MS analysis", "type": "ADME, organism-based", "details": "in vivo"}, "[25]": {"molecular_target": "cAMP-dependent protein kinase (PKA) (Homo sapiens) (UniProt P22694+P17612+P22612)", "assay": "Inhibition of recombinant human full-length PKA expressed in E.coli BL21 (DE3) pLysS cells assessed as residual activity at 1 uM relative to control"}, "[26]": {"molecular_target": "Ephrin type-A receptor 4 (Homo sapiens) (UniProt P54764)", "assay": "Inhibition of N-terminal His6-tagged recombinant human EphA4 (601 to 892 residues) expressed in baculovirus infected Sf21 cells assessed as residual activity at 1 uM relative to control"}, "[27]": {"test_system": "A2780", "assay": "Induction of cell cycle arrest in human A2780 cells assessed as accumulation of cells at G2/M phase by measuring 4N DNA content incubated for 24 hrs by flow cytometry analysis", "details": "dose 20-200 nmol/L"}, "[28]": {"molecular_target": "CDK9/cyclin T1 (Homo sapiens) (UniProt O60563+P50750)", "assay": "Inhibition of C-terminal 6His-tagged full-length recombinant human CDK9/ full-length human cyclin T1 expressed in baculovirus infected Sf21 cells assessed as residual activity at 0.1 uM relative to control"}, "[29]": {"test_system": "OPM-2", "assay": "Antiproliferative activity against human OPM-2 cells assessed as inhibition of cell growth incubated for 72 hrs by cell-titer glo assay", "type": "functional, cell-based", "details": "OPM-2, 72 h", "summary_of_the_method": "as §2"}, "[30]": {"molecular_target": "Serine/threonine-protein kinase pim-2 (Homo sapiens, UniProt Q9P1W9)", "sequence (Q9P1W9 whole entry)": "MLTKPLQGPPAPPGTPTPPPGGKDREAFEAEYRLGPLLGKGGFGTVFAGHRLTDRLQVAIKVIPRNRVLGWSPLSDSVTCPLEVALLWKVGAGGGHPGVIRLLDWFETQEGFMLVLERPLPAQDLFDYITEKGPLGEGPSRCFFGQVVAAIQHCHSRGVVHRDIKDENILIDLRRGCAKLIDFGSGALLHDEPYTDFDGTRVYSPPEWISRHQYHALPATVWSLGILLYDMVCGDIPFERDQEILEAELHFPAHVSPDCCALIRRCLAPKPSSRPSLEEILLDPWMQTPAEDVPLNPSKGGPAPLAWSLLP", "assay": "Inhibition of PIM2 (unknown origin) in presence of [gamma-33P]ATP"}, "[31]": {"assay": "Clearance in Sprague-Dawley rat at 10 mg/kg, iv by LC-MS analysis", "type": "ADME, organism-based", "details": "in vivo"}, "[32]": {"assay": "Oral bioavailability in nu/nu mouse at 10 mg/kg by LC-MS analysis", "type": "ADME, organism-based", "details": "in vivo"}}, "note": "The source made the active and inactive calls. The calls are words filed in the database; no cut-off is given here.", "data": [{"smiles": "CN1CCN(c2ccc(OC(F)(F)F)c(Nc3ncc4c(n3)-c3c(c(C(N)=O)nn3CCO)CC4)c2)CC1", "note": "[ONVANSERTIB]", "values": [{"measurement": "IC50", "setting": "[1]", "result": "> 10000", "unit": "nM"}, {"measurement": "Activity", "setting": "[2]", "result": 69, "unit": "%"}, {"measurement": "IC50", "setting": "[3]", "result": 15, "unit": "nM"}, {"measurement": "Activity", "setting": "[4]", "result": 156, "unit": "%"}, {"measurement": "IC50", "setting": "[5]", "result": 41, "unit": "nM"}, {"measurement": "clearance", "setting": "[6]", "result": 11.2, "unit": "mL/min/kg"}, {"measurement": "Activity", "setting": "[7]", "result": 73, "unit": "%"}, {"measurement": "Activity", "setting": "[8]", "result": 90, "unit": "%"}, {"measurement": "Activity", "setting": "[9]", "result": 125, "unit": "%"}, {"measurement": "IC50", "setting": "[10]", "result": "> 10000", "unit": "nM"}, {"measurement": "Cmax", "setting": "[11]", "result": 3, "unit": "µM"}, {"measurement": "Activity", "setting": "[12]", "result": 83, "unit": "%"}, {"measurement": "Cmax", "setting": "[13]", "result": 6.8, "unit": "µM"}, {"measurement": "AUC", "setting": "[14]", "result": 8.6, "unit": "µM·h"}, {"measurement": "IC50", "setting": "[15]", "result": "> 10000", "unit": "nM"}, {"measurement": "IC50", "setting": "[16]", "result": 32, "unit": "nM"}, {"measurement": "IC50", "setting": "[17]", "result": 837, "unit": "nM"}, {"measurement": "IC50", "setting": "[18]", "result": 96, "unit": "nM"}, {"measurement": "Activity", "setting": "[19]", "result": 139, "unit": "%"}, {"measurement": "AUC", "setting": "[20]", "result": 2, "unit": "µM·h"}, {"measurement": "F", "setting": "[21]", "result": 100, "unit": "%"}, {"measurement": "inhibition", "setting": "[22]", "result": "Active"}, {"measurement": "IC50", "setting": "[23]", "result": 162, "unit": "nM"}, {"measurement": "half-life", "setting": "[24]", "result": 54, "unit": "min"}, {"measurement": "Activity", "setting": "[25]", "result": 85, "unit": "%"}, {"measurement": "Activity", "setting": "[26]", "result": 80, "unit": "%"}, {"measurement": "Activity", "setting": "[27]", "result": "Dose-Dependent Effect"}, {"measurement": "Activity", "setting": "[28]", "result": 64, "unit": "%"}, {"measurement": "IC50", "setting": "[29]", "result": 38, "unit": "nM"}, {"measurement": "IC50", "setting": "[30]", "result": "> 10000", "unit": "nM"}, {"measurement": "clearance", "setting": "[31]", "result": 20.6, "unit": "mL/min/kg"}, {"measurement": "bioavailability", "setting": "[32]", "result": 24, "unit": "%"}]}]}
